The source made the active and inactive calls. No cut-off for these calls is given here.
Tests used:
[1] = target: Arginase (Leishmania amazonensis) (UniProt O96394); assay: Competitive inhibition of recombinant Leishmania amazonensis arginase expressed in Escherichia coli using 25 to 100 mM L-arginine levels
[2] = target: T1, Arginase (Leishmania amazonensis, UniProt O96394); assay: Inhibition of recombinant Leishmania amazonensis arginase expressed in Escherichia coli using L-arginine as substrate
Method in brief: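 Recombinant E. coli-expressed LaARG was run with L-arginine at 25, 50 and 100 mM separately. Inhibitor was 200 to 0.05 µM by 4-fold serial dilution, in triplicate in two independent experiments. IC50 came from nonlinear sigmoidal regression of log dose versus enzyme activity; reported IC50 values are at 50 mM substrate.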

[3] = tested on: Leishmania amazonensis; assay: Antileishmanial activity against Leishmania amazonensis LTB0016 amastigotes assessed as induction of parasite morality at 30 uM incubated for 48 hrs by Alamar blue dye based assay relative to control; assay type: functional; details: LTB0016, 48 h
Method in brief: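 Amastigotes purified by mechanical dissociation in RPMI from paw skin lesions of male Swiss Webster mice 30 days after subcutaneous infection with 10^6 amastigotes. Parasites at 10^6/well exposed 48 h at 32 °C, 5% CO2, with compound up to 30 µM (DMSO ≤0.6% final). Then 24 h with 10% AlamarBlue, OD read at 570-600 nm; pentamidine as reference.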

[4] = (§1) Cytotoxicity against Swiss mouse peritoneal macrophages assessed as reduction in cell viability incubated for 48 hrs by MTT assay; assay type: cell-based, Peritoneal macrophage; details: Swiss, peritoneal macrophages, read-out: LC50
Method in brief: (§2)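 Peritoneal cells harvested in RPMI 96 h after 3% thioglycolate (1 mL) in male Swiss mice (18-20 g). Plated at 10^5 cells/well in RPMI 1640 with 10% FBS and 2 mM glutamine. After 24 h, exposed to compound up to 200 µM, 48 h, 37 °C, 5% CO2. MTT 0.45 mg/mL added for 4 h, OD at 570. LC50 derived; at least 2 runs in triplicate.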

[5] = target: Arginase (Leishmania amazonensis) (UniProt O96394); assay: Inhibition of recombinant Leishmania amazonensis arginase expressed in Escherichia coli at 100 uM using L-arginine as substrate relative to control
Method in brief: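 Recombinant LaARG was expressed in E. coli. Single-point screen: 100 µM compound with 50 mM L-arginine in 50 mM CHES, pH 9.5. DMSO stocks (70 mM) were diluted to 1 mM in deionized water before assay. Run in triplicate in two independent experiments.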

[6] = target: Arginase (Leishmania amazonensis) (UniProt O96394); assay: Uncompetitive inhibition of recombinant Leishmania amazonensis arginase expressed in Escherichia coli assessed as dissociation constant for ternary complex enzyme-substrate-inhibitor using L-arginine as substrate by Dixon or Cornish-Bowden plot analysis
Method in brief: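 Kinetics on recombinant LaARG used L-arginine at 25, 50 and 100 mM, each with three inhibitor concentrations. Points are the mean of three independent experiments run in duplicate. Mechanism came from linear-regression Dixon and Cornish-Bowden plots. Kis (ESI complex dissociation constant) was taken from the intersection of lines on the Cornish-Bowden plot.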

[7] = tested on: Peritoneal macrophage; assay: as §1; assay type: cell-based; details: peritoneal macrophage, 48 h; method in brief: as §2
[8] = tested on: Leishmania amazonensis; assay: Antileishmanial activity against Leishmania amazonensis LTB0016 amastigotes assessed as induction of parasite morality incubated for 48 hrs by Alamar blue dye based assay relative to control; assay type: functional, organism-based; details: LTB0016, 48 h
Method in brief: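 Free amastigotes (LTB0016) were purified by mechanical dissociation in RPMI from paw skin lesions of male Swiss Webster mice 30 days after s.c. infection with 10^6 amastigotes. Parasites at 10^6/well were exposed to compounds up to 30 µM for 48 h at 32 °C in 5% CO2. AlamarBlue (10%) was then added for 24 h at 32 °C and OD read at 570-600 nm. Final DMSO was ≤0.6%.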

[9] = target: T1, Arginase; assay: Non-competitive inhibition of Leishmania amazonensis arginase using L-arginine as substrate incubated for 15 mins

In the case of `NC(=S)NNc1ncnc2c1cnn2-c1ccc(C(F)(F)F)cc1`, the inhibition [1] is reported as “inactive”, the IC50 [2] is reported as 47 µM and the mortality at 30 µM [3] is reported as 20 to 30%. For the same compound, the CC50 at 48 h [4] was over 200 µM, the inhibition [5] was 73.8% and the K [6] was 29 µM.
For `N#Cc1ccc(-n2ncc3c(NNC(N)=S)ncnc32)cc1`, the IC50 [2] was 100 µM, the LC50 [7] was “Nd(Insoluble)” and the inhibition [5] was 59.8%.
Compound `N=C(N)c1ccc(OCCCCCOc2ccc(C(=N)N)cc2)cc1` [PENTAMIDINE] has a CC50 at 48 h [4] of 17.2 µM and an EC50 [8] of 0.8 µM.
`NC(=S)NNc1ncnc2c1cnn2-c1ccc(Cl)cc1` showed an IC50 [2] of over 100 µM, a mortality at 30 µM [3] of 20 to 30% and a CC50 at 48 h [4] of over 200 µM. The inhibition [5] was 46%.
In the case of `NC(=S)NNc1ncnc2c1cnn2-c1ccccc1`, the inhibition [1] is reported as “inactive”, the IC50 [2] is reported as 12 µM and the mortality at 30 µM [3] is reported as 20 to 30%. The CC50 at 48 h [4] was over 200 µM, the inhibition [5] was 74.3% and the K [6] was 8.5 µM.
In the case of `NC(=S)NNc1ncnc2c1cnn2-c1ccc(F)cc1`, the IC50 [2] is reported as over 100 µM, the mortality at 30 µM [3] is reported as 20 to 30% and the CC50 at 48 h [4] is reported as over 200 µM. It also gave an inhibition [5] of 36.4%.
`Cc1cc(NNC(N)=S)n2nc(C(F)(F)F)nc2n1` showed an IC50 [9] of 16.5 µM, a Ki [9] of 17 µM and an IC50 [2] of 16.5 µM. The mortality at 30 µM [3] was 20 to 30%, the CC50 at 48 h [4] was over 200 µM and the inhibition [5] was 81%. It also gave a K [6] of 17 µM.
In the case of `Cc1ccc(-n2ncc3c(NNC(N)=S)ncnc32)cc1`, the IC50 [2] is reported as over 100 µM, the LC50 [7] is reported as “Nd(Insoluble)” and the inhibition [5] is reported as 42.2%.

Reference: ChEMBL document CHEMBL4340573, “New pyrazolopyrimidine derivatives as Leishmania amazonensis arginase inhibitors” (Bioorg Med Chem, 2019)
